# How the values were obtained:
# Nucleic Acid [1] = assay: Ratio of drug level in striatum to midbrain region in cynomolgus monkey at 185 to 259 MBq, iv measured at 70 mins by micro PET image analysis; type: ADME, organism-based, Macaca fascicularis, Brain; conditions: in vivo
# Method in brief: (§1)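 Adult male cynomolgus macaques (~4–6 kg), three independent PET studies per tracer on a microPET Focus 220. Animals fasted 12 h and anesthetized with ketamine (10 mg/kg) plus glycopyrrolate (0.13 mg/kg) i.m. A 10 min positioning transmission scan and a 45 min attenuation transmission scan were run, then a 3 h dynamic emission scan after venous tracer injection. Regional TACs came from ROIs, expressed as SUV (body weight, injected dose).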
# Nucleic Acid [2] = assay: Ratio of drug level in striatum to midbrain region in cynomolgus monkey at 185 to 259 MBq, iv measured at 40 mins by micro PET image analysis; type: ADME, organism-based, Macaca fascicularis, Brain; conditions: in vivo; method in brief: as §1
# Liver = assay: Biodistribution in Sprague-Dawley rat liver at 1.48 to 2.22 MBq, iv measured at 30 mins by gamma counting analysis; type: ADME, organism-based; conditions: in vivo, 0.5 h
# Method in brief: (§2)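 Male Sprague-Dawley rats (250 - 400 g), tail-vein injection of 1.48 - 2.22 MBq radiotracer under 2.5% isoflurane in oxygen; n=4 per time point, euthanized at 5, 30 and 60 min p.i. Brain regions obtained by gross dissection; peripheral tissues collected. Samples weighed, gamma-counted against a diluted-injectate standard; %ID/g calculated.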
# Plasma = assay: Retention time of the compound in cynomolgus monkey plasma at 185 to 259 MBq, iv by HPLC analysis; type: ADME, organism-based, Macaca fascicularis
# Method in brief: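 Arterial blood (~1.5 mL) drawn at 2, 15, 30, 60 and 90 min p.i. into heparinized syringes, then centrifuged to plasma. Plasma deproteinated with 2 parts ice-cold methanol. Extract run on C-18 HPLC, MeCN/0.1 M ammonium formate pH 4.5, 0.9 mL/min, UV 254 nm. 1-min fractions over 16 min were well-counted and decay-corrected; parent percentage taken from recovered activity.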
# Nucleic Acid [3] = assay: Ratio of drug level in striatum to hippocampus in cynomolgus monkey at 185 to 259 MBq, iv measured at 70 mins by micro PET image analysis; type: ADME, organism-based, Macaca fascicularis; conditions: in vivo; method in brief: as §1
# Nucleic Acid [4] = assay: Ratio of drug level in striatum to cerebellum in cynomolgus monkey at 185 to 259 MBq, iv measured at 40 mins by micro PET image analysis; type: ADME, organism-based, Macaca fascicularis; conditions: in vivo; method in brief: as §1
# Nucleic Acid [5] = assay: Ratio of drug level in striatum to white matter in cynomolgus monkey at 185 to 259 MBq, iv measured at 70 mins by micro PET image analysis; type: ADME, organism-based, Macaca fascicularis; conditions: in vivo; method in brief: as §1
# Bone = assay: Biodistribution in Sprague-Dawley rat bone at 1.48 to 2.22 MBq, iv measured at 5 mins by gamma counting analysis; type: ADME, organism-based, Bone element; conditions: in vivo; method in brief: as §2
# Rattus norvegicus [6] = assay: Biodistribution in Sprague-Dawley rat fat tissue at 1.48 to 2.22 MBq, iv measured at 30 mins by gamma counting analysis; type: ADME, organism-based, Adipose tissue; conditions: in vivo, 0.5 h; method in brief: as §2
# Putamen = assay: Drug uptake in cynomolgus monkey putamen at 185 to 259 MBq, iv measured over 180 mins by micro PET image analysis; type: ADME, organism-based, Macaca fascicularis; conditions: in vivo, 3 h
# Method in brief: (§3)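 Adult male cynomolgus macaques (~4–6 kg), three studies per tracer, fasted 12 h. Induction with ketamine 10 mg/kg plus glycopyrrolate 0.13 mg/kg i.m. Transmission scans of 10 min for positioning and 45 min for attenuation correction, then a 3 h dynamic microPET emission scan after venous injection of 185 - 259 MBq. ROI time-activity curves expressed as SUV (body weight and injected dose).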
# Blood = assay: Biodistribution in Sprague-Dawley rat blood at 1.48 to 2.22 MBq, iv measured at 60 mins by gamma counting analysis; type: ADME, organism-based; conditions: in vivo, 1 h; method in brief: as §2
# Rattus norvegicus [7] = assay: Biodistribution in Sprague-Dawley rat fat tissue at 1.48 to 2.22 MBq, iv measured at 60 mins by gamma counting analysis; type: ADME, organism-based, Adipose tissue; conditions: in vivo, 1 h; method in brief: as §2
# Caudate = assay: Drug uptake in cynomolgus monkey caudate at 185 to 259 MBq, iv measured over 180 mins by micro PET image analysis; type: ADME, organism-based, Macaca fascicularis, Caudate nucleus; conditions: in vivo, 3 h; method in brief: as §3
smiles,measurement,setting,value
Cn1cc(-c2ccncc2)c(-c2ccc(OCc3nc4ccccc4cc3OCC[18F])cc2)n1,Ratio,Nucleic Acid [1],> 5
same,Ratio,Nucleic Acid [2],> 3
same,Drug uptake,Liver,3.17 % ID/g
same,Retention_time,Plasma,10.5 min
same,Ratio,Nucleic Acid [3],> 5
same,Ratio,Nucleic Acid [4],> 3
same,Ratio,Nucleic Acid [5],> 5
same,Drug uptake,Bone,0.182 % ID/g
same,Drug uptake,Rattus norvegicus [6],0.202 % ID/g
same,Drug uptake,Putamen,Active
same,Drug uptake,Blood,0.287 % ID/g
same,Drug uptake,Rattus norvegicus [7],0.124 % ID/g
same,Drug uptake,Caudate,Active
